# Screens as filed in PubChem.
# PGC1a acetyl up: compounds raising PGC1a acetylation signal, primary screen, PGC1a modulator project, cell-based, U2OS, AlphaScreen, signal-increasing mode; hit rate 0.21% among 350,000; activation, % at 15.6 µM; overnight;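 active = every replicate reaching activation of at least 50%, whatever the mean replicate activation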;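 note: hits raise the AlphaScreen acetylation signal above neutral controls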
#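 System: Flag-PGC1a/GCN5 U2OS cells | Quantity: 7000 cells/well | Times: Overnight compound treatment, 37 °C | Measured by: AlphaScreen proximity luminescence, anti-acetyl-lysine antibody | Dosing: One concentration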
# Numbers stand for hits; . = inactive. The entries come from a sample that favours hits as a whole.
SMILES,PGC1a acetyl up
CCOC(=O)C1(N(CC)CC)Sc2cc(C)ccc2NC1=O (stereo unspecified),84
O=C(CCl)NCc1cc(-c2ccc(Cl)cc2)no1,52
CC(C)CC#Cc1ccc2c(c1)O[C@H](CN(C)Cc1ccccc1)[C@@H](C)CN([C@H](C)CO)S2(=O)=O,.
CC(C)CC(=O)/C(=C\c1ccc(Cl)cc1Cl)n1cncn1,.
O=C(N/N=C/c1ccc([N+](=O)[O-])o1)c1ccc(O)cc1,64
O=C1C=C(c2c(O)ccc3ccccc23)c2ccccc2C1=O,.
CCOC(=O)C1(Cc2cccc(F)c2)CCN(Cc2ccc(COC)o2)CC1,.
O=C(OCn1ncc(Cl)c(Cl)c1=O)c1ccc(C(F)(F)F)cc1,154
O=c1oc(-c2ccccc2)cc(Cl)c1Cl,115
Cc1cc(Nc2ccccc2)cc(=O)n1C,.
CCn1nccc1C(=O)Nc1ccccc1OC,.
O=C(NCc1ccccc1)C1Cc2c(-c3ccc4c(c3)OCO4)ccnc2O1 (stereo unspecified),133
N=c1sccn1CC(=O)Nc1ccccc1Sc1ccccc1,.
Nc1ccccc1-c1ccn[nH]1,.
COc1ccc(S(=O)(=O)N(C)C[C@@H]2Oc3ccc(NS(=O)(=O)c4cn(C)cn4)cc3C(=O)N([C@H](C)CO)C[C@@H]2C)cc1,.
CN(C)CCNC(=O)c1cccc2c(-c3ccc(F)c(F)c3)coc12,78
Cc1ccc(-c2c(C#N)c(N)n(-c3ccccc3)c(=O)c2C#N)cc1,66
C[C@H]1CN([C@@H](C)CO)S(=O)(=O)c2ccc(Br)cc2O[C@H]1CN(C)S(C)(=O)=O,.
O=C(CCl)Nc1ccc(N=Nc2ccccc2)cc1,101
COc1ccc(C2(NC(C)=O)CCN(C(=O)CCC(=O)O)CC2)cc1,.
CC(c1ccccc1)C1CC(=O)N(c2ccc([N+](=O)[O-])cc2)C1=O (stereo unspecified),.
CCOC(=O)N1CCN(C(=O)c2cc(Cl)c(Cl)cc2C(=O)O)CC1,.
COc1cc(OC)cc(C(=O)N[C@H](C(=O)OCC(=O)NC(=O)NC(C)(C)C)C(C)C)c1,.
CO[C@H]1CN(C)C(=O)c2cc(NS(C)(=O)=O)ccc2OC[C@@H](C)N(C(=O)CC2CC2)C[C@H]1C,.
O=P(CCCCCCCCCP(=O)(c1ccccc1)c1ccccc1)(c1ccccc1)c1ccccc1,.
SMILES,PGC1a acetyl up
O=C(COn1nnc2ccc(Cl)cc21)NC12CC3CC(CC(C3)C1)C2,.
c1csc(CNc2ncnc3ccc(-c4ccoc4)cc23)c1,.
Clc1ccc2nc(COc3ccccc3)[nH]c2c1,89
CCOC(=O)C1(Cc2cccc(Cl)c2)CCCN(C(=O)c2cccnc2)C1 (stereo unspecified),.
CC(=O)c1cccc(-c2ccnc3c2CC(C(=O)NCC2CC2)O3)c1 (stereo unspecified),58
CS(=O)(=O)Nc1ccc2c(c1)[C@@H]1C[C@H](CC(=O)N3CCc4ccccc4C3)O[C@@H](CO)[C@@H]1O2,.
CCN1CCN(Cc2ccc(NC(=O)c3ccc(C)c(NC(=O)c4cncc(-c5cccs5)c4)c3)cc2C(F)(F)F)CC1,.
O=C1Nc2cc(S(=O)(=O)N3CCCC3)ccc2N2CCCC12 (stereo unspecified),95
COc1ccc(C2c3c(-c4ccccc4O)n[nH]c3C(=O)N2CCc2ccc(OC)c(OC)c2)cc1 (stereo unspecified),63
CC12CC(c3ccccc3O1)N(C(=O)c1ccc(Br)o1)C(=O)N2c1ccccc1 (stereo unspecified),.
CCOC(=O)c1oc2nc3c(cc2c1N)COC(C)(C)C3,63
C[C@H]1CN([C@@H](C)CO)C(=O)Cc2cc(NS(=O)(=O)c3ccc(F)cc3)ccc2O[C@@H]1CN(C)C(=O)Nc1ccc2c(c1)OCO2,.
CC1=CC(=O)C=C(C)C1=NOS(=O)(=O)c1ccccc1,61
COc1ccccc1C#Cc1ccc2c(c1)O[C@@H](CN(C)Cc1cccnc1)[C@H](C)CN([C@H](C)CO)S2(=O)=O,.
Cc1ccccc1NC(=O)Nc1ccccc1Br,.
CCS(=O)(=O)c1ccc(O)c(NC(=O)COc2ccc(Br)cc2)c1,.
O=C(CSc1nnc(-c2ccco2)n1-c1ccccc1)Nc1c(Cl)cc(Cl)cc1C(=O)O,.
CC(C)NC(=O)Nc1ccc2c(c1)C(=O)N([C@@H](C)CO)C[C@@H](C)[C@H](CN(C)C(=O)NC(C)C)OCCCC[C@@H](C)O2,.
CCCCNC(=O)c1ccc(CS(=O)(=O)c2ccccc2OC)o1,.
C[C@H]1CN([C@@H](C)CO)S(=O)(=O)c2ccc(-c3cncnc3)cc2O[C@H]1CN(C)C(=O)CN(C)C,.
COc1ccc2c(c1)CC/C(=C/c1cc(OC)c(OC)c(OC)c1)C2=O,.
CC(C)(C)C(=O)/C(=C\c1cccc([N+](=O)[O-])c1)n1cncn1,.
Cc1ccc(S(=O)(=O)N[C@@H]2C=C[C@H](CC(=O)NCCN3CCCCC3)O[C@@H]2CO)cc1,.
O=C(O)c1cccc(N2C(=O)CSC2c2c(F)cccc2Cl)c1 (stereo unspecified),56
CCSc1ccc(NC(=O)c2cccnc2)cc1,226
SMILES,PGC1a acetyl up
Cc1cc(=O)n2[nH]c(=O)c(N=Nc3ccccc3)c2[nH]1,.
Cc1ccc(CNC(=O)CCS(=O)(=O)c2cc3c(cc2Cl)NC(=O)CO3)cc1,.
Nc1nc(SCC(=O)Nc2ccccc2Sc2ccc(Cl)cc2)n[nH]1,89
O=C(c1ccccc1)C1OC1C(=O)c1ccccc1 (stereo unspecified),77
Cc1c(/C=N/Nc2nc3ccccc3[nH]2)c2ccccc2n1C,121
CCOC(=O)CS(=O)(=O)c1nc(-c2ccccc2)cc(C(F)(F)F)n1,.
COc1ccc(-c2noc(CCC(=O)N3CCN(c4cccc(C)c4C)CC3)n2)cc1,.
CCC(=O)N[C@H]1CC[C@H](CCNC(=O)Nc2ccc(C(F)(F)F)cc2)O[C@H]1CO,.
Cn1cnnc1Sc1ccc(/C=C/C(=O)c2ccc(O)cc2)cc1[N+](=O)[O-],58
COc1cc(/C=N/NC(=O)c2ccc(O)cc2)ccc1OCC(=O)Nc1cccc([N+](=O)[O-])c1,.
CC1(C(=O)Nc2cccc(C#N)c2)CCN1C(=O)CCc1ccccc1 (stereo unspecified),.
O=C1CCN(S(=O)(=O)c2ccc(Cl)cc2)N1,63
Nc1nnc(SCC(=O)NC2CCCCC2)n1-c1ccccc1,62
COC(=O)c1cc(CN2C(=O)c3ccccc3C2=O)c(O)c([N+](=O)[O-])c1,.
CN1/C(=C\C(=O)c2cccc(S(=O)(=O)N3CCCCC3)c2)C(C)(C)c2ccccc21,.
CC(C)[C@H]1COCCS(=O)(=O)N1Cc1ccccc1F,.
CN1CCN(C(=O)c2sc(=S)n(-c3ccccc3)c2N)CC1,.
Cc1noc(C)c1NC(=O)Nc1ccc2c(c1)C(=O)N([C@H](C)CO)C[C@@H](C)[C@@H](CN(C)S(=O)(=O)c1ccc(F)cc1)OCCCC[C@@H](C)O2,.
O=C(CSc1ccsc1[N+](=O)[O-])NCCc1ccc(Cl)cc1,68
CN1CCN(C(=O)C[C@@H]2CC[C@@H]3[C@H](COC[C@H](O)CN3CC3CCCCC3)O2)CC1,.
CC(C)c1ccc(NC(=O)CCNS(=O)(=O)c2cccc3nonc23)cc1,53
COc1ccc(CCCNC(=O)C2(C)Cc3c(-c4ccc5c(c4)OCO5)ccnc3O2)cc1 (stereo unspecified),54
O=Nc1c2nc3ccccc3n(O)c-2c2ccccc12,61
